# High-throughput results as filed in PubChem.
# Most compounds without a hit are left out; they make up all but 2.1% or so of the library.
# APJ antag = blocks the human apelin receptor APJ | CHO-K1 APJ beta-arrestin complementation, luminescence | P35414 | inhibition, % at 20 µM | AID 2521 | actives 0.32% (n = 330,000);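 active means inhibition above about 40% at 20 µM, limit read from the data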;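 further: cells challenged with 10 nM apelin-13 agonist together with compound; plate controls were apelin-13 plus DMSO wells for no effect and DMSO wells lacking apelin-13 for full effect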
# m5-HT2A agonist = mouse HTR2A agonism via beta-arrestin recruitment; CHO-K1 mHTR2A beta-arrestin complementation, luminescence; percent of 30 µM serotonin response; actives 0.66% (n = 360,000); activation, % at 7.6 µM; P35363;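 active means activation above a run cutoff, the mean activation of all tested compounds plus 3 SD, cut at about 14% in these data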;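 further: 0% = plate median of compound wells and 100% = 30 µM serotonin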
# EBI2 antag = blocks human EBI2 receptor beta-arrestin signaling | P32249 | EBI2 beta-arrestin recruitment, luminescence, 7a,25-OHC stimulated | inhibition, % at 5 µM | actives 0.81% (n = 360,000); in the data active means inhibition above about 38%;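 further: enzyme fragment complementation signal reports receptor beta-arrestin coupling in cells; 0% = agonist plus DMSO wells and 100% = wells without agonist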
# Target sequence (P32249 whole entry, looked up, the tested form may be a part): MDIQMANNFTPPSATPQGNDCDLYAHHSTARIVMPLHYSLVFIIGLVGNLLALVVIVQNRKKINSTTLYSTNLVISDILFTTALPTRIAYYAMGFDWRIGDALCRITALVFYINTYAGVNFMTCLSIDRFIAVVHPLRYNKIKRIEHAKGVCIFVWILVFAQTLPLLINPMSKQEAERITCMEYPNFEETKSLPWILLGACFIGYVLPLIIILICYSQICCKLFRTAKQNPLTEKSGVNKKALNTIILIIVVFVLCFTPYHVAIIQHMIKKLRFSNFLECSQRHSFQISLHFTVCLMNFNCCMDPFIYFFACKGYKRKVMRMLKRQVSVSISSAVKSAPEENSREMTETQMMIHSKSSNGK
# CCR6 antagonist = blocks CCL20-driven beta-arrestin recruitment at human CCR6; CHO-K1 CCR6 PathHunter beta-arrestin, luminescence, CCL20-stimulated; inhibition, % at 20 µM; actives 0.49% (n = 340,000); AID 493098;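 active means compounds whose inhibition of the agonist-driven luminescence signal at 20 µM reaches about 50%, limit read from the data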;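 further: cells stimulated with CCL20 at 14 nM final; plate controls were DMSO with CCL20 for no effect and DMSO without agonist for full effect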
# CXCR6 block = CXCR6 (human) receptor inhibition. inhibition, % at 20 µM. CHO-K1 PathHunter CXCR6 beta-arrestin, luminescence. AID 602244. actives 0.36% (n = 360,000); in the data active means inhibition above about 34%, passing the limit was not always enough;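 further: antagonist mode with CXCL16 agonist at 10 nM final; 0% = 10 nM CXCL16 with DMSO and 100% = unstimulated wells without agonist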
# APJ agonist = activates the human apelin receptor APJ. CHO-K1 APJ PathHunter beta-arrestin, luminescence; 0% DMSO wells, 100% apelin. activation, % at 20 µM. actives 0.11% (n = 330,000). AID 2520;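 active means activation more than six SD over the plate average, tested at 20 µM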;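 further: 0% = DMSO alone and 100% = apelin-13 at 10 nM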
#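 Test system: CHO-K1 APJ beta-arrestin complementation cell line | Compound: Single test compound dose, 20 µM final, 1% DMSO | Incubation: Compound 90 min 25 °C, reagent 1 h | Measured by: beta-gal luminescence | Read-out basis: APJ–arrestin association signal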
# APJ ag conf = confirmation of human APJ apelin receptor agonists | shares compounds with APJ agonist | CHO-K1 APJ PathHunter beta-arrestin, luminescence | activation, % at 20 µM | actives 10% (n = 310);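 active means activation above 40%, taking the highest of four retests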;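 further: plate controls were DMSO wells for no effect and apelin-13 at 10 nM for full effect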
# * hit, by the source's call; . = not tested or not shown.
SMILES,APJ antag,m5-HT2A agonist,EBI2 antag,CCR6 antagonist,CXCR6 block,APJ agonist,APJ ag conf
O=c1oc2cc(OCc3ccc([N+](=O)[O-])cc3)ccc2c2c1CCCC2,7,2,-17,-14,-10,62*,4
CCC(C)NC(=O)CSC1=Nc2ccccc2C2=NC(CC(=O)NCc3ccc(F)cc3)C(=O)N12 (centres undefined),-16,-2,-2,7,-4,51*,8
COc1ccc(OC)c(S(=O)(=O)N(C)CC(=O)N2CCc3ccccc3C2)c1,10,4,-25,12,5,-3,.
O=C(OCC(=O)N1CCCC1=O)c1cc2ccccc2o1,-4,-4,-8,-2,-3,16*,14
Cc1cccnc1NC(=O)C1CCCN1S(=O)(=O)c1ccc(Cl)cc1 (centres undefined),13,-3,-14,-2,0,-4,.
CCCn1c(=O)c(C(=O)Nc2c(C)n(C)n(-c3ccccc3)c2=O)c(O)c2ccccc21,-12,1,-3,-11,9,26*,19
Cc1ccc(CCN=c2c([N+](=O)[O-])nn(-c3ccccc3)n2O)cc1,-46,3,-9,-24,-13,14*,25
O=C(NCc1ccc(C(F)(F)F)cc1)C12CN(Cc3ccccc3)CC1C(c1cccc([N+](=O)[O-])c1)=NO2 (centres undefined),8,-5,11,16,6,6,.
COc1ccccc1N1CCN(C(=O)COc2ccc(Cl)cc2Br)CC1,-4,-2,32,-19,-3,-2,.
COC(=O)/C=C1\SC(=NC(=O)c2ccc(C)cc2)NC1=O,7,-1,1,13,-5,-3,.
CC1=NN(C(=O)c2ccc(Cl)cc2)C(O)(c2ccccc2)C1 (centres undefined),15,-7,1,55*,18,-5,.
CCCCNC(=O)C[C@@H]1C[C@@]2(C(=O)OCC)CCCC=C2N(Cc2ccccc2)C1=O,.,0,5,.,.,.,.
O=C(CSc1nc2[nH]ncc2c(=O)n1-c1ccccc1)N1CCCCCC1,6,.,.,.,.,-1,.
Cc1ccc(C)c2[nH]c(=O)c(CCNC(=O)CCc3ccccc3)cc12,5,-2,16,3,-4,-3,.
COc1ccccc1CNC(=O)COc1cc(O)c2c(c1)OC(C)(C)CC2=O,.,2,2,.,8,.,.
COc1cc2nc(N3CCN(c4cc(C)ccc4C)CC3)nc(N)c2cc1OC,-26,-15,16,-5,-23,20*,34
CC(C)(C)OC(=O)[C@H]1[C@H](c2ccc([N+](=O)[O-])cc2)C2(C(=O)c3ccccc3C2=O)C2c3ccccc3C=NN21 (some centres undefined),-2,-3,9,17,2,43*,44*
CN=c1scc(-c2cccs2)n1/N=C/c1ccc(O)c(O)c1O,-5,2,11,10,4,2,.
CCOC(=O)C1CCN(C(=S)NC(=O)c2cccs2)CC1,20,0,-11,2,-3,-5,.
Cc1ccc(-c2nnc(SCC(=O)NNC(=O)COc3cccc4ccccc34)n2C)cc1,-4,.,.,.,.,-4,.
CC1=C(C)/C(=N\OS(=O)(=O)c2ccccc2)C=CC1=O,38,3,16,87*,51*,41*,33
Cc1ccc(-n2ncc3c(N4CCN(c5ccccc5)CC4)ncnc32)c(C)c1,-29,4,-19,-13,-5,17*,40*
CCCNC(=O)NS(=O)(=O)c1ccc(Cl)cc1,-8,-1,-3,15,-2,-4,.
Cc1cccc(NC(=S)NC(=O)/C=C/c2ccccc2)n1,-57,-3,-36,-8,-5,11*,28
C/C(COc1ccccc1)=N\NC(=O)c1nnn(-c2nonc2N)c1CSc1ccccc1,-29,1,-4,9,-4,19*,32
SMILES,APJ antag,m5-HT2A agonist,EBI2 antag,CCR6 antagonist,CXCR6 block,APJ agonist,APJ ag conf
CCOc1cc2[nH]c(=S)n(CCCN3CCOCC3)c(=O)c2cc1OCC,1,-1,8,-1,-1,17*,24
COc1cc(OC)cc(-c2n[nH]c(=S)n2-c2cc(OC)ccc2OC)c1,-3,-1,-10,20,3,36*,40*
CS(=O)(=O)c1ccc2nc(NC(=O)Nc3cccc(Cl)c3)sc2c1,-20,-3,-6,7,6,28*,16
CSCCCN1CC[C@@H](N2CCN(c3ccccc3F)CC2)[C@H](O)C1,-23,8,-4,4,0,-1,.
COc1ccc(NC(=O)[C@@H](NC(=O)N2C[C@H]3C[C@@H](C2)c2cccc(=O)n2C3)C(C)C)cc1OC,1,-5,0,-7,-4,-4,.
N/C(=N\OC(=O)c1ccoc1)c1ccc(Br)cc1,-163,-1,-5,-35,-13,43*,24
N#Cc1ccc(NC(=O)Nc2ccc(Oc3ccc(NC(=O)Nc4ccc(C#N)cc4)cc3)cc2)cc1,-59,-1,-33,-14,-16,19*,36
COc1cc2c(cc1NC(=O)c1cccc([N+](=O)[O-])c1)oc1ccccc12,-15,0,-31,7,-1,42*,53*
Cc1ccc2c(c1)c(=O)c1c3n2CCN(C(=O)CCl)C3CC1 (centres undefined),-15,0,-21,-4,1,37*,22
CCN(CCNC(=O)C1CCCN(S(=O)(=O)c2cnc[nH]2)C1)c1ccccc1 (centres undefined),-2,6,-16,-5,2,-3,.
O=C(O)c1ccc(Oc2ccc(C(F)(F)F)cn2)cc1,-12,-2,-1,6,-6,0,.
O=C1CN(C(=O)COC(=O)[C@@H]2CCCN2S(=O)(=O)c2ccc(Cl)cc2)c2ccccc2N1,2,-1,8,-2,-13,0,.
c1ccc(Nc2nc(NCC3CCCO3)c3ccccc3n2)cc1 (centres undefined),-52,-8,12,-11,-5,1,.
CCCCNc1c(-c2ccc(OC)c(Sc3ccc(OC)cc3)c2)nc2ccccn12,-157,14,-75,-28,-15,37*,23
COc1ccc(S(=O)(=O)N2CCCCC2)cc1NC(=O)C1CC1C (centres undefined),-7,-10,-1,5,6,-6,.
COc1ccc(NS(=O)(=O)c2cn(C)cn2)cc1,18,3,-10,0,-1,-5,.
Cc1ccc(S(=O)(=O)N2CCOCC2)cc1NC(=O)CN1CCC(Cc2ccccc2)CC1,1,-5,16,22,4,-5,.
Cc1nc(-c2ccccc2)nc2n[nH]c(N)c12,11,-4,-12,1,-6,-8,.
